Experiment [1] can be described thus: Inhibition of Ang2-stimulated cortisol secretion in bovine AZF cells at 20 uM after 2 hrs by EIA. To be noted: Bos taurus.
Experiment [2] in a line: Inhibition of 8CPT-cAMP-induced cortisol secretion in bovine AZF cells at 10 uM after 24 hrs by EIA. The experiment is classed as functional. Conditions: Bos taurus. The procedure, abridged:
(§1)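 Bovine adrenal zona fasciculata cells from 2–3-yr steers were plated on fibronectin-coated dishes in DMEM/F12 with 10% FBS and antioxidants for 24 h. They were then switched to serum-free DMEM/F12 with BSA, ascorbate, tocopherol, insulin and transferrin, and treated with 250 µM 8CPT-cAMP ± curcumin (1–20 µM). Medium cortisol was measured by EIA in duplicate from duplicate samples, as mean ± SEM.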

Experiment [3] has as its target T1, Potassium channel subfamily K member 2 (Bos taurus, UniProt Q8HY88).
T1 sequence (Q8HY88 whole entry): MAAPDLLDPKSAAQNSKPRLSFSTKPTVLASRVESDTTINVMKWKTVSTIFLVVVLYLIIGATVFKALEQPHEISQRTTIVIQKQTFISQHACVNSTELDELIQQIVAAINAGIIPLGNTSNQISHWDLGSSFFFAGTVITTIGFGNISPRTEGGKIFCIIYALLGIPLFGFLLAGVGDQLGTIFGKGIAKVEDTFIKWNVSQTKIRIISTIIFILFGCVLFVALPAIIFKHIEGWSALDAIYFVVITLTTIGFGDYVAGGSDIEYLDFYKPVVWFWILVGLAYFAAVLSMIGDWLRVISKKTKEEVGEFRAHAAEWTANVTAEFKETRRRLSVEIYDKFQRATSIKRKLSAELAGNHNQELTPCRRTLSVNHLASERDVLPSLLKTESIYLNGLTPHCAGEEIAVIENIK
As to the kind of experiment: Inhibition of TREK-1 K(+) channel in bovine AZF cells. In kind it is cell-based.

The nature of experiment [4]: Inhibition of ACTH-stimulated cortisol secretion in bovine AZF cells at 10 uM after 2 hrs by EIA. In kind it is functional. Conditions: Bos taurus. The procedure, abridged:
(§2)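 AZF cells were taken from steer adrenals and plated 24 h on fibronectin in serum-containing DMEM/F12 with antioxidants, then moved to serum-free supplemented DMEM/F12. They were exposed to ACTH(1–24) ± curcumin (1–20 µM) for 0.5, 2 or 24 h. Collected media were assayed for cortisol by EIA, in duplicate from duplicate samples, as mean ± SEM.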

Experiment [5] is described as follows: Inhibition of ACTH-stimulated cortisol secretion in bovine AZF cells at 10 uM after 0.5 hrs by EIA. Conditions: Bos taurus. The experiment is classed as functional. In outline: as §2
The nature of experiment [6]: Inhibition of ACTH-stimulated cortisol secretion in bovine AZF cells after 3 hrs by EIA. In kind it is functional, Bos taurus.
Experiment [7] in a line: Inhibition of 8CPT-cAMP-induced cortisol secretion in bovine AZF cells at 10 uM after 1 hr by EIA. In kind it is functional. To be noted: Bos taurus. The procedure, abridged: as §1
Experiment [8] has as its system AZF. As to the kind of experiment: Inhibition of 8CPT-cAMP-induced cortisol secretion in bovine AZF cells at 1 to 20 uM after 1 hr by EIA. The experiment is classed as functional, cell-based. To be noted: Bos taurus. The procedure, abridged:
as §1

Experiment [9] deals with AZF. As to the kind of experiment: Inhibition of Cav3.2 channel in bovine AZF cells at 10 uM by cell patch clamp assay. In kind it is cell-based. Conditions: Bos taurus. The procedure, abridged:
(§3)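 Whole-cell T-type Ca2+ currents were recorded from bovine AZF cells 2–12 h after plating (10–15 pF, <15 µm). The pipette held CsCl/BAPTA/MgATP at pH 7.2, and the bath held TEA-Cl with 20 mM Ca2+ at pH 7.4. Current was recorded in standard saline, then the cell was superfused with 5, 10 or 20 µM curcumin, and % inhibition of current amplitude was measured (n = 4–6).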
(In general: In patch-clamp work, channel activity is measured electrically.)

A short description of experiment [10]: Inhibition of ACTH-induced StAR mRNA expression in bovine AZF cells at 10 uM after 24 hrs using [alpha32P]dCTP labeled probes by Northern blot analysis. In kind it is functional. Conditions: Bos taurus. In outline: (§4)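 Steer AZF cells ((5–8) × 10^6 per dish, fibronectin-coated) were plated 24 h with serum, then held in serum-free supplemented DMEM/F12. They were preincubated 10 min with curcumin (10 µM), then given 2 nM ACTH for 24 h. Total RNA (10 µg/lane) was run on a denaturing gel and Northern blotted with bovine CYP11a1 or StAR probes. Bands were quantified by phosphorimaging as % control, with 18S rRNA as loading reference and ≥2 experiments.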

Experiment [11] can be described thus: Inhibition of ACTH-stimulated cortisol secretion in bovine AZF cells after 24 hrs by EIA. The experiment is classed as functional, Bos taurus.
Experiment [12] can be described thus: Inhibition of ACTH-stimulated cortisol secretion in bovine AZF cells at 10 uM after 2 4 hrs by EIA. In kind it is functional. To be noted: Bos taurus. The procedure, abridged: as §2
Experiment [13] deals with AZF. The experiment in a line: Inhibition of Cav3.2 channel in bovine AZF cells at 20 uM by cell patch clamp assay. To be noted: Bos taurus. The experiment is classed as cell-based. The procedure, abridged: as §3
For experiment [14], the system named is AZF. As to the kind of experiment: Inhibition of Cav3.2 channel in bovine AZF cells at 5 uM by cell patch clamp assay. In kind it is cell-based. To be noted: Bos taurus. In outline: as §3
The subject of experiment [15] is AZF. The experiment in a line: Inhibition of ACTH-stimulated cortisol secretion in bovine AZF cells at 1 to 20 uM after 0.5 hrs by EIA. The experiment is classed as functional, cell-based. Conditions: Bos taurus. In outline: as §2
The nature of experiment [16]: Inhibition of ACTH-induced CYP11a1 mRNA expression in bovine AZF cells at 10 uM after 24 hrs using [alpha32P]dCTP labeled probes by Northern blot analysis. In kind it is functional. To be noted: Bos taurus. The procedure, abridged:
as §4

Experiment [17] can be described thus: Induction of cortisol secretion in bovine AZF cells at 20 uM after 0.5 to 24 hrs by EIA relative to control. In kind it is functional, Bos taurus. The procedure, abridged:
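AZF cells from adrenal glands of 2–3 yr steers were plated 24 h on fibronectin in DMEM/F12 with 10% FBS, tocopherol, selenite and ascorbate. Medium was then switched to serum-free DMEM/F12 with BSA, ascorbate, tocopherol, insulin and transferrin, with or without compound, at 37 °C. Media were collected at 0.5, 2 and 24 h, and cortisol was measured by EIA (duplicates of duplicate samples, mean ± SEM).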

The structures appear in SMILES notation. The source made the active and inactive calls. The calls are words filed in the database; no cut-off is given here.

Broadly, the inhibition is how much of the control response was suppressed. What is called IC50 is the midpoint of a concentration-inhibition curve. A low value points to higher potency. The compound `COc1cc(/C=C/C(=O)CC(=O)/C=C/c2ccc(O)c(OC)c2)ccc1O` [CURCUMIN] had an inhibition at 20 µM in experiment [1] of 94.5%. In addition, the inhibition at 10 µM was found to be 96.8% in [2]; 92.4% in experiment [4]; 81.1% in [5]; 92.9% in experiment [7]; 99% in experiment [10]; 91% in [12]. In experiment [16], the inhibition at 10 µM was 59%. The compound further came in with a 50% inhibitory concentration (IC50) in experiment [3] of 930 nM. In addition, the “inhibition (INH)” value in experiment [6] is 89%; in [11], 92%. For the same compound, the inhibition result in the experiment on AZF [8] and in the experiment on AZF [15] was “Active” each time. The inhibition in the experiment with AZF [9] came to 41%; with AZF [13] it was 53.3%; in the experiment on AZF [14] it was 31.9%. For the same compound, in experiment [17], the “fold change (FC)” value was 2.
